14 compounds from ChEMBL document CHEMBL4364333, “High-throughput screening of bioactive compounds via new catalytic reaction in the pooled mixture” (Bioorg Med Chem Lett, 2019) can be followed below.

Active and inactive are the calls of the source. No cut-off for these calls is given here.

What all share (format): cell-based
Data set [1] concerns HeLa. The experiment in a line: Inhibition of alkaline phosphatase secretion in human HeLa cells incubated for 3 hrs. In a few lines:
(§1)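 HeLa cells stably expressing soluble secretory alkaline phosphatase, seeded at equal numbers, exposed to diluted test material for 3 h. Secretion read out as alkaline phosphatase enzymatic activity in the culture medium.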

The test system of data set [2] is HeLa. Kind of data set: Cytotoxicity against human HeLa cells expressing alkaline phosphatase assessed as reduction in cell viability at 40 uM incubated for 3 hrs by WST-1 assay. In a few lines:
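HeLa cells stably expressing soluble secretory alkaline phosphatase, seeded at equal numbers, exposed to diluted test material for 3 h. Cytotoxicity read out as the number of live cells.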

The test system of data set [3] is HeLa. Kind of data set: Inhibition of alkaline phosphatase secretion in human HeLa cells at 18 uM incubated for 3 hrs. In a few lines:
(§2)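 HeLa cells stably expressing soluble secretory alkaline phosphatase, seeded at equal cell numbers, were incubated with the test sample for 3 h. Alkaline phosphatase enzymatic activity in the culture medium was measured as the secretion read-out. Live cell number was counted in parallel to assess cytotoxicity.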

Data set [4] has as its system HeLa. The experiment in a line: Inhibition of alkaline phosphatase secretion in human HeLa cells at 40 uM incubated for 3 hrs. In a few lines:
as §1

Data set [5] relates to HeLa. Kind of data set: Inhibition of alkaline phosphatase secretion in human HeLa cells at 50 uM incubated for 3 hrs. In a few lines: as §2

Regarding `COc1ccc2[nH]cc(C(c3c[nH]c4ccccc34)C(F)(F)F)c2c1` (centres undefined), the inhibition result in the data set on HeLa [1] is “Active”. The Activity result with HeLa [2] was “Non-Toxic”.
`FC(F)(F)C(c1c[nH]c2ccccc12)c1c[nH]c2ccc(Br)cc12` (centres undefined): the inhibition entry in the data set on HeLa [1] is “Active”. Further, the Activity result with HeLa [2] was “Non-Toxic”.
`C[C@H]1CCC/C=C/[C@@H]2C[C@H](O)C[C@H]2[C@H](O)/C=C/C(=O)O1`: the inhibition result in the data set on HeLa [3] is “Active”.
Take `FC(F)(F)C(c1c[nH]c2ccccc12)c1c[nH]c2ccccc12`: in the data set on HeLa [4], the inhibition result is “Active”. The Activity result in the data set on HeLa [2] is reported as “Non-Toxic”.
With `Cn1cc(C(c2c[nH]c3ccccc23)C(F)(F)C(F)(F)F)c2ccccc21` (centres undefined), the Activity entry with HeLa [2] is “Non-Toxic”.
With `Fc1ccc2[nH]cc(C(c3c[nH]c4ccc(F)cc34)C(F)(F)F)c2c1`, the Activity result in the data set with HeLa [2] was “Non-Toxic”.
On the same count and under the same terms, for `Cn1cc(C(c2cn(C)c3ccccc23)C(F)(F)C(F)(F)F)c2ccccc21` the value was “Non-Toxic”.
On to `FC(F)(F)C(F)(F)C(c1c[nH]c2ccccc12)c1c[nH]c2ccccc12`, for which the inhibition entry with HeLa [1] was “Active”. Further, the Activity result with HeLa [2] is “Non-Toxic”.
For `Fc1ccc2[nH]cc(C(c3c[nH]c4ccccc34)C(F)(F)F)c2c1` (centres undefined), the Activity entry in the data set on HeLa [2] was “Non-Toxic”.
Still for that read-out and setting: for `FC(F)(F)C(F)(F)C(c1c[nH]c2ccc(Br)cc12)c1c[nH]c2ccc(Br)cc12` the value was “Non-Toxic”.
`Fc1cc(F)c2c(c1)[C@H]1CCC[C@H]1C(c1cccnc1)N2` (some centres undefined): the inhibition entry with HeLa [5] was “Active”.
As for `Cn1cc(C(c2c[nH]c3ccccc23)C(F)(F)F)c2ccccc21` (centres undefined), in the data set on HeLa [2], the Activity result is reported as “Non-Toxic”.
For the compound `Cn1cc(C(c2cn(C)c3ccccc23)C(F)(F)F)c2ccccc21`, in the data set on HeLa [2], the Activity result is listed as “Non-Toxic”.
With `FC(F)(F)C(c1c[nH]c2ccc(Br)cc12)c1c[nH]c2ccc(Br)cc12`, the inhibition entry in the data set on HeLa [1] was “Active”. In addition, in the data set with HeLa [2], the Activity entry is given as “Non-Toxic”.
